In one assay the test system is Mus musculus. In words: Analgesic activity in albino mouse assessed as reduction in acetic acid-induced writhing response at 100 mg/kg, po administered 1 hr prior to acetic acid challenge relative to control. Format: functional. Also on record: scale not given: the % may be the effect or the level left. An outline of the steps:
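Six mice per group got compound po at 100 mg/kg, 1 h before ip 0.6% acetic acid (10 mL/kg). Total writhes were counted over an observation window starting 5 min after the acetic acid injection. Aspirin at 100 mg/kg po was the positive control.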

The next assay has as its system Rattus norvegicus. Put plainly: Antiinflammatory activity in albino rat assessed as inhibition of carrageenan-induced paw edema at 100 mg/kg, po administered 1 hr prior to carrageenen challenge measured after 3 hrs relative to control. Format: functional. An outline of the steps: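 Four rats per group got 100 mg/kg po, 1 h before subplantar injection of 1% Type IV lambda carrageenan suspension into the right hind paw. Vehicle controls got 0.5% sodium carboxymethyl cellulose (10 mL/kg) and the positive control got ibuprofen 100 mg/kg. Paw volume was read by plethysmograph water displacement immediately and at 3 h. Edema was compared statistically with vehicle controls as percent inhibition.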
Background: Carrageenan injected into the paw causes an acute inflammation.

A word on the inhibition in vivo: it is the drop in the measured response relative to a control, in per cent.

Molecules are shown by their SMILES.

Turning to `CC(=O)Oc1ccccc1C(=O)O` [ASPIRIN], the Activity in the assay with Mus musculus is 57.3%.
As to `CC(C)Cc1ccc(C(C)C(=O)O)cc1` (configuration not stated) [IBUPROFEN], the inhibition in vivo at 100 mg/kg in the assay with Rattus norvegicus was found to be 70.7%.
